Compound activity as filed in PubChem BioAssay.
Cl transport mod: KCC2 (human) Cl- transport modulation; Q9H2X9; KCC2 cells, thallium flux FluoZin-2 fluorescence; B-score of Tl+ flux slope (higher = more flux/activation; lower = inhibition) at 10 µM; hit rate 2.2% among 190,000; AID 1456;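 active means thallium flux slope and its plate-corrected score both differing from the plate sample mean at a set confidence after two filtering rounds, in either direction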;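 further: slope of fluorescence scaled to starting intensity during 10 to 20 s after thallium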
ROMK mod: human ROMK K+ channel modulation, primary screen | P48048 | Tet-inducible ROMK, thallium flux fluorescence; actives lie on both sides | B-score at 10 µM | hit rate 2% among 130,000;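 active means signal ratio slope over the read window, or its plate-corrected B-score, at least 3 SD from the plate mean, either direction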;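 further: B-score of the F/F0 ratio slope over 7 to 12 s after thallium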
Redox H2O2 prof: compounds producing H2O2 with reducing agent – biochemical, NIH compound library profiling, artefact control for MLSCN library redox annotation, primary screen. DTT-dependent redox cycling H2O2, phenol red/HRP absorbance; 100% = 100 µM peroxide control, 0% = buffer. hit rate 0.03% among 200,000. activation, % at 10 µM. AID 878;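 active means activation of at least 50% relative to the plate's high and low controls in the primary single-dose screen; inactive means activation below 50%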;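 further: compound incubated with DTT at 0.8 mM final as the reducing agent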
Dynein cargo inh: dynein cargo transport inhibition. 3617.4 mouse cells, GR-EGFP nuclear translocation imaging; test concentration mostly 20 µM; stimulated with dexamethasone, 1 µM; hits give low values. z-score, hits read low. hit rate 0.47% among 220,000. AID 1381;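 active means plate z-score of nuclear minus cytoplasmic receptor signal below a set negative limit, without overly bright fluorescence or cell loss, cut at about -3.5 in these data, passing the limit was not always enough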;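 further: z-score of nuclear minus cytoplasmic ring GR-EGFP intensity difference per well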
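Buffer or medium: tetracycline-free induction medium containing charcoal-stripped FBS / Reagent: dexamethasone agonist, 1.0 µM final, for 30 min / Technique: automated 10x imaging of fixed Hoechst-stained cells / Times: induction 48 h, compound 1 h, agonist 30 min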
Autophagy mod: modulators of autophagy. MEF GFP-LC3 puncta imaging; test concentration mostly 10 µM. calls only at 10 µM (by protocol). hit rate 0.98% among 190,000;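 active means percentage of spot-positive cells more than 3 SD above its plate mean, without a fluorescence outlier flag or 80% toxicity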;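 further: spot-positive cell cutoff set from DMSO-treated cells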
ROMK retest: retested hit modulating human ROMK potassium channel | hit rate 54% among 3,000 | normalized thallium flux (F/F0 slope) at 10 µM | ROMK thallium flux, fluorescence ratio; hits give low values | shares compounds with ROMK mod;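 active means Flux at 10 µM at least 3 SD below or above vehicle control mean in one or both replicates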
* marks the source's active call; other numbers are inactive results; i = inactive; ? = inconclusive; . = no result given. Rows were chosen to be rich in hits. Some 4.1% of all compounds tested hit in one or more screens of this group.

SMILES | Cl transport mod | ROMK mod | Redox H2O2 prof | Dynein cargo inh | Autophagy mod | ROMK retest
N=c1c2c(-c3ccccc3)c(-c3ccccc3)n(Cc3ccco3)c2ncn1CCCN1CCOCC1 | -0.00169 | -2.76* | 1.2 | -0.639 | i | 0.049*
COc1ccc(S(=O)(=O)NCC(c2cccnc2)N2CCN(c3ccc(F)cc3)CC2)cc1C (stereo unspecified) | -0.964 | -3.85* | 0.7 | -0.115 | i | 0.0743
COc1cnc(-c2ccccn2)nc1Sc1ccccc1 | . | -2.96 | 0.0 | 0.0583 | i | ?
CC1CCN(c2cc(N)c(Cl)cc2[N+](=O)[O-])CC1 | . | . | -3.5 | -1.04 | i | 0.0685*
CCCn1c(SCC(=O)c2[nH]c(C)c(C(C)=O)c2C)n[nH]c1=O | -0.57 | . | . | -0.59 | . | .
COc1ccc(S(=O)(=O)NCCOc2ccccc2)cc1OC | -0.109 | . | -0.7 | -0.716 | i | .
N=c1c2c(-c3ccccc3)c(-c3ccccc3)oc2ncn1CCCN1CCOCC1 | 0.832 | -3.79* | 0.8 | 2.31 | i | 0.0824
